Compound activity from PubChem.
An excerpt weighted towards active compounds, which were near 1.8% of everything screened.
697 NFkB inh: inhibitors of PMA/ionomycin-induced NF-kB reporter, 697 cells, primary screen, B-cell NF-kB inhibitor project, cell-based, luminescence, uHTS; 697 B-cell NF-kB luciferase reporter, 16 h; inhibition, % at 4 µM; 330,000 tested, 0.33% active; in the data active = inhibition above about 35%
Jurkat NFkB inh: inhibitors of induced NF-kB luciferase reporter, primary screen, TCR NF-kB activation inhibitor project, cell-based, luminescence, uHTS. Jurkat, PMA/ionomycin-induced NF-kB luciferase reporter. inhibition, % at 4 µM. 330,000 tested, 0.53% active. AID 435003, 2010; in the data active = inhibition above about 50%
hiPSC survival: enhancers of single-cell hiPSC survival, primary screen, ATPlite luminescence. survival enhancement, % at 20 µM. 360,000 tested, 0.044% active. 100% = ROCK inhibitor wells, 0% = DMSO. AID 602274, 2012; in the data active = survival enhancement above about 18%;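 note: cells exposed to compounds for 16 hours before the ATP read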
Gli-Sufu antag: Gli-Sufu pathway antagonists, primary screen, luciferase luminescence, Sufu-KO-LIGHT cells, uHTS. 340,000 tested, 0.74% active. Sufu-KO-LIGHT fibroblasts, Gli luciferase reporter luminescence. inhibition, % at 5 µM;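 active = inhibition above about 55%, limit read from the data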;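 note: 0% = DMSO-treated cells and 100% = wells with medium but no cells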
TAG inh: inhibitors of triacylglycerol accumulation, primary screen, cell-based, uHTS, fluorescence, H9c2; H9c2 cells, Nile Red lipid (TAG) fluorescence; cells loaded with 200 µM oleic acid; inhibition, % at 12.5 µM; 230,000 tested, 0.66% active; AID 651582, 2012;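 active = pattern-corrected inhibition of lipid staining of at least 50% with the nuclear-stain viability signal not falling by more than 50%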;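 note: 0% = DMSO wells and 100% = triacsin C control wells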
Hep lipid drop: inhibitors of hepatocyte lipid droplet formation, primary screen, imaging, high-throughput imaging, BODIPY stain; AML12 mouse hepatocytes, oleate lipid droplets; inhibition, % at 6.5 µM; 240,000 tested, 0.4% active;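 active = lipid droplet intensity inhibited by at least 50%, with more than 500 cells counted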
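Technique: fluorescence imaging, 20x objective, two fields per well / Assay system: AML12 hepatocytes (mouse) / Measure: % inhibition of lipid droplet signal / Doses: 6.5 µM single-point dosing / Incubation: overnight exposure / Reagent: 100 µM oleic acid challenge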
Gli-Sufu confirm: Gli-SUFU pathway antagonists, confirmation, single concentration, luciferase luminescence, Sufu-KO-LIGHT cells | shares compounds with Gli-Sufu antag | Gli luciferase reporter | inhibition, % at 5 µM | 2,500 tested, 40% active | AID 602428, 2012;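 active = mean inhibition at 5 µM reaching about 45%, limit read from the data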;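 note: plate controls were DMSO-treated cells for no effect and wells lacking cells for full effect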
SufuKO cytotox: cytotoxicity in Sufu-KO-LIGHT cells, confirmation, cytotoxicity control for Gli-SUFU antagonist project, cell-based, ATP luminescence, single concentration. cytotoxicity, % at 5 µM. shares compounds with Gli-Sufu antag. 2,500 tested, 32% active;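 active = mean cytotoxicity at 5 µM above about 25%, limit read from the data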;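 note: cells exposed to compound overnight for roughly 16 to 18 hours; plate controls were DMSO wells with cells for no effect and medium without cells for full effect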
Wnt3a cs: Wnt3a reporter signal inhibition, confirmation, counter-screen for Gli-SUFU antagonist project, Wnt-LIGHT cells, luminescence, single concentration | Wnt3a-driven luciferase reporter | inhibition, % at 6.25 µM | 2,500 tested, 20% active | shares compounds with Gli-Sufu antag;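 active = mean inhibition above about 25%, limit read from the data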
* = called active by the depositor.

Screening CCCCCn1c(N2CCN(c3cccc(Cl)c3)CC2)nc2c1c(=O)[nH]c(=O)n2C returned 697 NFkB inh -31, Jurkat NFkB inh 2, hiPSC survival 6 and Gli-Sufu antag -10.
Screening Cc1nc(N)nc(Nc2ccc(C#N)cc2)c1Br returned 697 NFkB inh 3, Jurkat NFkB inh -2, hiPSC survival -1, Gli-Sufu antag 56*, TAG inh 0, Hep lipid drop -6, Gli-Sufu confirm 32, SufuKO cytotox 20 and Wnt3a cs -2.
`Cc1ncsc1CCC(=O)N1CCCC(Nc2ccc(C(C)C)cc2)C1` (stereo not drawn) gave 697 NFkB inh -3, Jurkat NFkB inh -4, hiPSC survival -1, Gli-Sufu antag 1, TAG inh 1 and Hep lipid drop -12.
CN(C)c1cccc(C(=O)Nc2cccc(F)c2)c1 was read as 697 NFkB inh -27, Jurkat NFkB inh -37, hiPSC survival 3, Gli-Sufu antag -63, TAG inh 2 and Hep lipid drop -14.
COc1ccccc1Nc1nc(N)nc(CCl)n1 was read as 697 NFkB inh 8, Jurkat NFkB inh 7, hiPSC survival 0, Gli-Sufu antag 5, TAG inh 2 and Hep lipid drop -48.
Screening Cc1cc(NC(=O)Nc2ccc(Cl)c(Cl)c2)no1 returned 697 NFkB inh -6, Jurkat NFkB inh -6, hiPSC survival -1, Gli-Sufu antag -11 and TAG inh -17.
Screening CS(=O)(=O)N(CC(=O)Nc1ccccc1Sc1ccccc1)c1ccc(F)cc1 returned 697 NFkB inh -17, Jurkat NFkB inh -27, hiPSC survival 0, Gli-Sufu antag 65*, TAG inh 7, Gli-Sufu confirm 28, SufuKO cytotox 6 and Wnt3a cs -5.
For COc1cc(-c2ccc(N3C(c4ccsc4)=Cc4ccccc4C3CC(C)=O)cc2)cc(OC)c1OC (stereo not drawn) the results were hiPSC survival 0.
Cc1c(CCOC(=O)CC23CC4CC(CC(C4)C2)C3)sc[n+]1Cc1ccccc1 was read as 697 NFkB inh -24, Jurkat NFkB inh 7, hiPSC survival -1, Gli-Sufu antag 54, TAG inh -73, Gli-Sufu confirm 58*, SufuKO cytotox 32* and Wnt3a cs -49.
COc1ccc(C(C(=O)NC(C)(C)C)N(C(=O)CCC(=O)Nc2cc(C)on2)c2cccc(C)c2C)cc1 (stereo not drawn) was read as 697 NFkB inh 7, Jurkat NFkB inh 4, hiPSC survival 0, Gli-Sufu antag -3 and Hep lipid drop -2.
For COc1ccc(Cl)cc1NC(=O)CCc1ccccc1 the results were 697 NFkB inh 18, Jurkat NFkB inh 4, hiPSC survival 0, Gli-Sufu antag 0, TAG inh -54 and Hep lipid drop -14.
CCCCS(=O)(=O)N1CCC(C(=O)Oc2ccc(Cl)cc2)CC1 was read as 697 NFkB inh 17, Jurkat NFkB inh -7, hiPSC survival 0, Gli-Sufu antag 1 and Hep lipid drop -2.
CCOc1ccc(N(CC(=O)N/N=C/c2ccc(OC(C)C)cc2)S(C)(=O)=O)cc1 was read as 697 NFkB inh -36, Jurkat NFkB inh 4, hiPSC survival -2, Gli-Sufu antag -15, TAG inh -3 and Hep lipid drop 1.
`CC(C)COc1ccc(C/C(N)=N/n2cnnc2)cc1` gave 697 NFkB inh -11, Jurkat NFkB inh 20, hiPSC survival 2, Gli-Sufu antag 62*, Hep lipid drop 8, Gli-Sufu confirm 46*, SufuKO cytotox 20 and Wnt3a cs 26*.
CC(C)=N/N=c1\scc(C)n1Cc1ccco1 was read as 697 NFkB inh -4, Jurkat NFkB inh -2, hiPSC survival -2, Gli-Sufu antag -11, TAG inh -15 and Hep lipid drop 4.
For CCOc1cc(C(=O)OCc2cccc(OC)c2OC)ccc1OCC(=O)N1CCOCC1 the results were 697 NFkB inh -29, Jurkat NFkB inh -54, hiPSC survival 0, Gli-Sufu antag 71*, TAG inh -7, Gli-Sufu confirm 26, SufuKO cytotox 10 and Wnt3a cs -3.
Screening CCn1c(=NC(=O)CS(=O)(=O)c2ccccc2)sc2cccc(OC)c21 returned 697 NFkB inh -38, Jurkat NFkB inh 34, hiPSC survival 0, Gli-Sufu antag 67*, TAG inh -39, Gli-Sufu confirm 67*, SufuKO cytotox 22 and Wnt3a cs 12.
`C/C(=N\NC(=O)C(=O)Nc1ccc(C)c(Cl)c1)c1ccncc1` gave 697 NFkB inh 25, Jurkat NFkB inh 10, hiPSC survival 0, Gli-Sufu antag 62*, Hep lipid drop -55, Gli-Sufu confirm 62*, SufuKO cytotox 32* and Wnt3a cs 24.
Cn1nc(C(=O)NNC(=O)C2CSC3(C)CCC(=O)N23)c2ccccc2c1=O (stereo not drawn) was read as 697 NFkB inh 8, Jurkat NFkB inh -2, hiPSC survival 2, Gli-Sufu antag -5 and TAG inh -12.
CCOC(=O)Nc1ccc2c(c1)N(C(=O)CNC)c1ccccc1CC2 was read as 697 NFkB inh 4, Jurkat NFkB inh -5, hiPSC survival -1, Gli-Sufu antag 51, Hep lipid drop -1, Gli-Sufu confirm 8, SufuKO cytotox -2 and Wnt3a cs -14.
For CCNC(=S)N(CCN(C)C)Cc1cc2cc(OCC)ccc2[nH]c1=O the results were 697 NFkB inh -7, Jurkat NFkB inh 9, hiPSC survival 0, Gli-Sufu antag 60*, TAG inh -14, Hep lipid drop -2, Gli-Sufu confirm 23, SufuKO cytotox 12 and Wnt3a cs -8.
`Cc1ccc(C)c(-n2cc(CNCCCn3cccn3)c(-c3ccccc3)n2)c1` gave 697 NFkB inh -2, Jurkat NFkB inh 6, hiPSC survival 0, Gli-Sufu antag 8, TAG inh 0 and Hep lipid drop 13.
